Tests used:
Conditions in all cases: read-out: IZ
[1] = system: Botrytis fabae; experiment: Antimicrobial activity Botrytis fabae at 25 ug/mL after 72 hrs by agar diffusion technique
[2] = system: Fusarium oxysporum; experiment: Antimicrobial activity Fusarium oxysporum at 25 ug/mL after 72 hrs by agar diffusion technique
[3] = system: Botrytis fabae; experiment: Antimicrobial activity Botrytis fabae at 0.15 mg/mL after 72 hrs by agar diffusion technique
[4] = system: Bacillus thuringiensis; experiment: Antimicrobial activity Bacillus thuringiensis at 0.15 mg/mL after 24 hrs by agar diffusion technique; assay type: functional
Outline: (§1)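 Agar diffusion on nutrient agar. Test solutions were 0.15 mg/mL in DMSO, and DMSO alone was the blank. Plates were seeded with the bacterial culture and incubated 24 h at 30 °C. The read-out was the diameter of the inhibition zone in mm.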

[5] = system: Klebsiella pneumoniae; experiment: Antimicrobial activity Klebsiella pneumoniae at 0.15 mg/mL after 24 hrs by agar diffusion technique; assay type: functional
Outline: as §1

[6] = system: Fusarium oxysporum; experiment: Antimicrobial activity Fusarium oxysporum at 0.15 mg/mL after 72 hrs by agar diffusion technique
[7] = system: Bacillus thuringiensis; experiment: Antimicrobial activity Bacillus thuringiensis at 25 ug/mL after 24 hrs by agar diffusion technique; assay type: functional
[8] = system: Klebsiella pneumoniae; experiment: Antimicrobial activity Klebsiella pneumoniae at 25 ug/mL after 24 hrs by agar diffusion technique; assay type: functional

In the case of `OC(Cn1cncn1)(Cn1cncn1)c1ccc(F)cc1F` [FLUCONAZOLE], the zone of inhibition at 25 µg/mL [1] is reported as 22 mm and the zone of inhibition at 25 µg/mL [2] is reported as 16 mm.
`Cc1c(NC(=O)c2sc(=S)n(-c3ccccc3)c2N)c(=O)n(-c2ccccc2)n1C` was tested, and the zone of inhibition at 150 µg/mL [3] was 13 mm, the zone of inhibition at 150 µg/mL [4] was 12 mm and the zone of inhibition at 150 µg/mL [5] was 12 mm. For the same compound, the zone of inhibition at 150 µg/mL [6] was 13 mm.
Work on `O=C(N[C@H](CO)[C@H](O)c1ccc([N+](=O)[O-])cc1)C(Cl)Cl` [CHLORAMPHENICOL] yielded a zone of inhibition at 25 µg/mL [7] of 23 mm, a zone of inhibition at 25 µg/mL [8] of 20 mm and a zone of inhibition at 25 µg/mL [1] of 16 mm. It also gave a zone of inhibition at 25 µg/mL [2] of 15 mm.
Compound `Cc1cc(C)n(-c2c(C)n(C)n(-c3ccccc3)c2=O)c(=O)c1C#N` has a zone of inhibition at 150 µg/mL [3] of 12 mm, a zone of inhibition at 150 µg/mL [4] of 10 mm and a zone of inhibition at 150 µg/mL [5] of 13 mm. It also gave a zone of inhibition at 150 µg/mL [6] of 12 mm.
`Cc1cc(C)c2c(n1)[nH]n1c(=N)c(C(=O)Nc3c(C)n(C)n(-c4ccccc4)c3=O)nnc21` was tested, and the zone of inhibition at 150 µg/mL [3] was 13 mm, the zone of inhibition at 150 µg/mL [4] was 13 mm and the zone of inhibition at 150 µg/mL [5] was 14 mm. For the same compound, the zone of inhibition at 150 µg/mL [6] was 14 mm.
In the case of `Cc1cc(C)c2c(N/N=C(\C#N)C(=O)Nc3c(C)n(C)n(-c4ccccc4)c3=O)n[nH]c2n1`, the zone of inhibition at 150 µg/mL [3] is reported as 16 mm, the zone of inhibition at 150 µg/mL [4] is reported as 16 mm and the zone of inhibition at 150 µg/mL [5] is reported as 19 mm. It also gave a zone of inhibition at 150 µg/mL [6] of 16 mm.
Work on `Cc1c(NC(=O)c2c(Nc3ccccc3)n[nH]c2/N=C\N(C)C)c(=O)n(-c2ccccc2)n1C` yielded a zone of inhibition at 150 µg/mL [3] of 25 mm, a zone of inhibition at 150 µg/mL [4] of 27 mm and a zone of inhibition at 150 µg/mL [5] of 24 mm. It also gave a zone of inhibition at 150 µg/mL [6] of 21 mm.
Compound `Cc1c(NC(=O)CC#N)c(=O)n(-c2ccccc2)n1C` has a zone of inhibition at 150 µg/mL [3] of 10 mm, a zone of inhibition at 150 µg/mL [4] of 12 mm and a zone of inhibition at 150 µg/mL [5] of 13 mm. It also gave a zone of inhibition at 150 µg/mL [6] of 12 mm.
`CC1(C)S[C@@H]2[C@H](NC(=O)[C@H](N)c3ccccc3)C(=O)N2[C@H]1C(=O)O` [AMPICILLIN] showed a zone of inhibition at 25 µg/mL [7] of 18 mm, a zone of inhibition at 25 µg/mL [8] of 19 mm and a zone of inhibition at 25 µg/mL [1] of 17 mm. For the same compound, the zone of inhibition at 25 µg/mL [2] was 15 mm.
Compound `Cc1c(-n2nnc3[nH]nc(Nc4ccccc4)c3c2=O)c(=O)n(-c2ccccc2)n1C` has a zone of inhibition at 150 µg/mL [3] of 26 mm, a zone of inhibition at 150 µg/mL [4] of 22 mm and a zone of inhibition at 150 µg/mL [5] of 22 mm. For the same compound, the zone of inhibition at 150 µg/mL [6] was 22 mm.
`Cc1c(NC(=O)c2c(Nc3ccccc3)n[nH]c2N)c(=O)n(-c2ccccc2)n1C` was tested, and the zone of inhibition at 150 µg/mL [3] was 16 mm, the zone of inhibition at 150 µg/mL [4] was 15 mm and the zone of inhibition at 150 µg/mL [5] was 12 mm. The zone of inhibition at 150 µg/mL [6] was 12 mm.
For `Cc1cc(C)n2nc(Nc3ccccc3)c(C(=O)Nc3c(C)n(C)n(-c4ccccc4)c3=O)c2n1`, the zone of inhibition at 150 µg/mL [3] was 24 mm, the zone of inhibition at 150 µg/mL [4] was 21 mm and the zone of inhibition at 150 µg/mL [5] was 28 mm. For the same compound, the zone of inhibition at 150 µg/mL [6] was 25 mm.
For `Cc1cc(O)n2nc(Nc3ccccc3)c(C(=O)Nc3c(C)n(C)n(-c4ccccc4)c3=O)c2n1`, the zone of inhibition at 150 µg/mL [3] was 27 mm, the zone of inhibition at 150 µg/mL [4] was 20 mm and the zone of inhibition at 150 µg/mL [5] was 24 mm. For the same compound, the zone of inhibition at 150 µg/mL [6] was 25 mm.
Work on `Cc1c(NC(=O)c2cc3ccccc3oc2=N)c(=O)n(-c2ccccc2)n1C` yielded a zone of inhibition at 150 µg/mL [3] of 18 mm, a zone of inhibition at 150 µg/mL [4] of 24 mm and a zone of inhibition at 150 µg/mL [5] of 22 mm. For the same compound, the zone of inhibition at 150 µg/mL [6] was 18 mm.
Compound `Cc1c(-n2cnc3[nH]nc(Nc4ccccc4)c3c2=O)c(=O)n(-c2ccccc2)n1C` has a zone of inhibition at 150 µg/mL [3] of 27 mm, a zone of inhibition at 150 µg/mL [4] of 28 mm and a zone of inhibition at 150 µg/mL [5] of 29 mm. The zone of inhibition at 150 µg/mL [6] was 25 mm.

From ChEMBL document CHEMBL1158180, “Synthesis and antimicrobial activity of some new heterocycles incorporating antipyrine moiety” (2008)
